Test results published in ChEMBL document CHEMBL3120102, “Structure-based design, synthesis and biological evaluation of novel anthra[1,2-d]imidazole-6,11-dione homologues as potential antitumor agents” (2013).

Tests used:
Format in all cases: functional
SW-620 = test: Cytotoxicity against human SW620 cells assessed as growth inhibition after 48 hrs by SRB assay
Procedure, shortened: (§1)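 NCI 60-cell-line screen, two stages. Five-dose testing at […]. Cellular protein measured by sulforhodamine B colorimetry after 48 h drug exposure. A time-zero control and drug-free plates are used to derive GI50, TGI and LC50 from dose-response curves plotted as log10 concentration per cell line.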

[1] = (§2) Cytotoxicity against human NCI-ADR-RES cells assessed as growth inhibition after 48 hrs by SRB assay
Procedure, shortened: (§3)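 NCI 60-cell-line screen, five-dose stage: each cell line exposed for 48 h to five concentrations spanning five log steps; cellular protein measured by sulforhodamine B colorimetry. A time-zero cell control and plates without drug are used to derive GI50, TGI and LC50 from log-concentration dose-response curves.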

NCI/ADR-RES = test: as §2; procedure, shortened: as §3
[2] = Cytotoxicity against human Hs578T cells assessed as cell growth at 10 uM after 48 hrs by SRB assay; details: Hs-578T, read-out: Activity
K562 = test: Cytotoxicity against human K562 cells assessed as growth inhibition after 48 hrs by SRB assay
Procedure, shortened: (§4)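 NCI 60-cell-line five-dose screen at […]. Drug exposure was 48 h, followed by sulforhodamine B protein staining. GI50, TGI and LC50 were calculated against a time-zero control and untreated plates, with dose–response curves plotted from log10 concentration.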

TK-10 = test: Cytotoxicity against human TK10 cells assessed as growth inhibition after 48 hrs by SRB assay; procedure, shortened: as §1
Hs-578T = test: (§5) Cytotoxicity against human Hs578T cells assessed as growth inhibition after 48 hrs by SRB assay; procedure, shortened: as §4
[3] = as §5; details: Hs-578T; procedure, shortened: as §4
OVCAR-8 = test: Cytotoxicity against human OVCAR8 cells assessed as growth inhibition after 48 hrs by SRB assay; procedure, shortened: as §3
[4] = (§6) Cytotoxicity against human UO31 cells assessed as growth inhibition after 48 hrs by SRB assay; details: UO-31, 48 h; procedure, shortened: as §1
UO-31 = test: as §6; procedure, shortened: as §1
HT-29 = test: Cytotoxicity against human HT-29 cells assessed as growth inhibition after 48 hrs by SRB assay; procedure, shortened: as §4
OVCAR-3 = test: Cytotoxicity against human OVCAR3 cells assessed as cell growth at 10 uM after 48 hrs by SRB assay; details: OVCAR-3, 48 h, read-out: Activity
Procedure, shortened: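 First stage of the NCI 60 human tumour cell line screen: a single dose is tested against every line. Cell growth is read as cellular protein by sulforhodamine B colorimetry after 48 h of drug exposure, with reference to a time-zero control and to untreated plates.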

786-0 = test: Cytotoxicity against human 786-0 cells assessed as growth inhibition after 48 hrs by SRB assay; procedure, shortened: as §4
LOX IMVI = test: Cytotoxicity against human LOXIMVI cells assessed as growth inhibition after 48 hrs by SRB assay; procedure, shortened: as §4
U-251 = test: Cytotoxicity against human U251 cells assessed as growth inhibition after 48 hrs by SRB assay; procedure, shortened: as §1
A549 = test: Cytotoxicity against human A549 cells assessed as growth inhibition after 48 hrs by SRB assay; procedure, shortened: as §4
HCC 2998 = test: Cytotoxicity against human HCC2998 cells assessed as growth inhibition after 48 hrs by SRB assay; procedure, shortened: as §4
ACHN = test: Cytotoxicity against human ACHN cells assessed as growth inhibition after 48 hrs by SRB assay; procedure, shortened: as §4
DU-145 = test: Cytotoxicity against human DU145 cells assessed as growth inhibition after 48 hrs by SRB assay; procedure, shortened: as §4
EKVX = test: (§7) Cytotoxicity against human EKVX cells assessed as growth inhibition after 48 hrs by SRB assay; procedure, shortened: as §4
[5] = as §7; procedure, shortened: as §4
MDA-MB-468 = test: Cytotoxicity against human MDA-MB-468 cells assessed as growth inhibition after 48 hrs by SRB assay; procedure, shortened: as §3
NCI-H522 = test: Cytotoxicity against human NCI-H522 cells assessed as growth inhibition after 48 hrs by SRB assay; procedure, shortened: as §3
SK-MEL-5 = test: Cytotoxicity against human SK-MEL-5 cells assessed as growth inhibition after 48 hrs by SRB assay; procedure, shortened: as §3
SK-MEL-2 = test: Cytotoxicity against human SK-MEL-2 cells assessed as growth inhibition after 48 hrs by SRB assay; procedure, shortened: as §3
MCF7 = test: Cytotoxicity against human MCF7 cells assessed as growth inhibition after 48 hrs by SRB assay; procedure, shortened: as §3
[6] = (§8) Cytotoxicity against human UACC257 cells assessed as growth inhibition after 48 hrs by SRB assay; details: UACC-257, 48 h; procedure, shortened: as §1
UACC-257 = test: as §8; procedure, shortened: as §1
COLO 205 = test: Cytotoxicity against human COLO205 cells assessed as growth inhibition after 48 hrs by SRB assay; procedure, shortened: as §4
SF-268 = test: Cytotoxicity against human SF268 cells assessed as growth inhibition after 48 hrs by SRB assay; procedure, shortened: as §3
[7] = read-out: LC50 (the source's name)

With `CCSc1nc2ccc3c(c2[nH]1)C(=O)c1ccccc1C3=O` the “growth inhibition (GI)” value (SW-620) was “Dose-dependent effect”, the GI50 (SW-620; SW-620, 48 h) was over 100 µM and the LC50 (SW-620; SW-620, 48 h) was over 100 µM. For the same compound, the TGI (SW-620; SW-620, 48 h) was over 100 µM, the GI50 [1] was 8.04 µM and the LC50 (concentration causing 50% net cell kill) [1] was over 100 µM. For the same compound, the TGI [1] was over 100 µM, the “growth inhibition (GI)” value (NCI/ADR-RES) was “Dose-dependent effect” and the growth at 10 µM [2] was 85.4%. For the same compound, the “growth inhibition (GI)” value (K562) was “Dose-dependent effect”, the GI50 (K562; K562, 48 h) was 13.5 µM and the TGI (K562; K562, 48 h) was over 100 µM. The CC50 (K562; K562, 48 h, read-out: LC50 (the source's name)) was over 100 µM, the “growth inhibition (GI)” value (TK-10) was “Dose-dependent effect” and the GI50 (TK-10; TK-10, 48 h) was 7.4 µM. For the same compound, the LC50 (TK-10; TK-10, 48 h) was over 100 µM, the TGI (TK-10; TK-10, 48 h) was over 100 µM and the “growth inhibition (GI)” value (Hs-578T) was “Dose-dependent effect”. For the same compound, the GI50 [3] was 5.12 µM, the TGI [3] was over 100 µM and the CC50 [3, 7] was over 100 µM. For the same compound, the “growth inhibition (GI)” value (OVCAR-8) was “Dose-dependent effect”, the GI50 (OVCAR-8; OVCAR-8, 48 h) was 15.1 µM and the LC50 (OVCAR-8; OVCAR-8, 48 h) was over 100 µM. The TGI (OVCAR-8; OVCAR-8, 48 h) was over 100 µM, the GI50 [4] was 3.31 µM and the LC50 [4] was over 100 µM. The TGI [4] was over 100 µM, the “growth inhibition (GI)” value (UO-31) was “Dose-dependent effect” and the “growth inhibition (GI)” value (HT-29) was “Dose-dependent effect”. The GI50 (HT-29; HT-29, 48 h) was 23.1 µM, the TGI (HT-29; HT-29, 48 h) was over 100 µM and the CC50 (HT-29; HT-29, 48 h, read-out: LC50 (the source's name)) was over 100 µM. The growth at 10 µM (OVCAR-3) was 69.3%, the “growth inhibition (GI)” value (786-0) was “Dose-dependent effect” and the GI50 (786-0; 786-0, 48 h) was 46.7 µM. For the same compound, the LC50 (concentration causing 50% net cell kill) (786-0; 786-0, 48 h) was over 100 µM, the TGI (786-0; 786-0, 48 h) was over 100 µM and the GI50 (LOX IMVI) was 6 µM. The LC50 (LOX IMVI) was over 100 µM, the TGI (LOX IMVI) was over 100 µM and the “growth inhibition (GI)” value (LOX IMVI) was “Dose-dependent effect”. For the same compound, the “growth inhibition (GI)” value (U-251) was “Dose-dependent effect”, the GI50 (U-251; U-251, 48 h) was 19.5 µM and the TGI (U-251; U-251, 48 h) was over 100 µM. For the same compound, the CC50 (U-251; U-251, 48 h, read-out: LC50 (the source's name)) was over 100 µM, the “growth inhibition (GI)” value (A549) was “Dose-dependent effect” and the GI50 (A549; A549, 48 h) was 9.67 µM. The LC50 (concentration killing 50% of cells) (A549; A549, 48 h) was over 100 µM, the TGI (A549; A549, 48 h) was over 100 µM and the “growth inhibition (GI)” value (HCC 2998) was “Dose-dependent effect”. It also gave a GI50 (HCC 2998; HCC 2998, 48 h) of 12.6 µM, a TGI (HCC 2998; HCC 2998, 48 h) of over 100 µM and a CC50 (HCC 2998; HCC 2998, 48 h, read-out: LC50 (the source's name)) of over 100 µM. The GI50 (ACHN) was 5.09 µM, the TGI (ACHN) was over 100 µM and the “growth inhibition (GI)” value (ACHN) was “Dose-dependent effect”. For the same compound, the CC50 (ACHN; [7]) was over 100 µM, the “growth inhibition (GI)” value (DU-145) was “Dose-dependent effect” and the GI50 (DU-145; DU-145, 48 h) was 7.02 µM. The TGI (DU-145; DU-145, 48 h) was over 100 µM, the CC50 (DU-145; DU-145, 48 h, read-out: LC50 (the source's name)) was over 100 µM and the “growth inhibition (GI)” value (EKVX) was “Dose-dependent effect”. The GI50 [5] was 2.13 µM, the LC50 [5] was over 100 µM and the TGI [5] was 29 µM. For the same compound, the “growth inhibition (GI)” value (MDA-MB-468) was “Dose-dependent effect”, the GI50 (MDA-MB-468; MDA-MB-468, 48 h) was 2.01 µM and the LC50 (MDA-MB-468; MDA-MB-468, 48 h) was over 100 µM. The TGI (MDA-MB-468; MDA-MB-468, 48 h) was 59.6 µM, the “growth inhibition (GI)” value (NCI-H522) was “Dose-dependent effect” and the GI50 (NCI-H522; NCI-H522, 48 h) was 4.07 µM. For the same compound, the TGI (NCI-H522; NCI-H522, 48 h) was over 100 µM, the CC50 (NCI-H522; NCI-H522, 48 h, read-out: LC50 (the source's name)) was over 100 µM and the “growth inhibition (GI)” value (SK-MEL-5) was “Dose-dependent effect”. For the same compound, the GI50 (SK-MEL-5; SK-MEL-5, 48 h) was 33.6 µM, the LC50 (concentration killing 50% of cells relative to time zero) (SK-MEL-5; SK-MEL-5, 48 h) was over 100 µM and the TGI (SK-MEL-5; SK-MEL-5, 48 h) was over 100 µM. For the same compound, the “growth inhibition (GI)” value (SK-MEL-2) was “Dose-dependent effect”, the GI50 (SK-MEL-2; SK-MEL-2, 48 h) was 5.1 µM and the LC50 (50% lethal concentration) (SK-MEL-2; SK-MEL-2, 48 h) was over 100 µM. For the same compound, the TGI (SK-MEL-2; SK-MEL-2, 48 h) was over 100 µM, the “growth inhibition (GI)” value (MCF7) was “Dose-dependent effect” and the GI50 (MCF7; MCF7, 48 h) was 4.84 µM. It also gave an LC50 (concentration killing 50% of cells) (MCF7; MCF7, 48 h) of over 100 µM, a TGI (MCF7; MCF7, 48 h) of over 100 µM and a GI50 [6] of over 100 µM. For the same compound, the LC50 [6] was over 100 µM, the TGI [6] was over 100 µM and the “growth inhibition (GI)” value (UACC-257) was “Dose-dependent effect”. The “growth inhibition (GI)” value (COLO 205) was “Dose-dependent effect”, the GI50 (COLO 205; COLO 205, 48 h) was 17.4 µM and the LC50 (COLO 205; COLO 205, 48 h) was over 100 µM. For the same compound, the TGI (COLO 205; COLO 205, 48 h) was over 100 µM, the “growth inhibition (GI)” value (SF-268) was “Dose-dependent effect” and the GI50 (SF-268; SF-268, 48 h) was 18.1 µM. The LC50 (concentration killing 50% of cells relative to time zero) (SF-268; SF-268, 48 h) was over 100 µM and the TGI (SF-268; SF-268, 48 h) was over 100 µM.
